Laboratory results as given in ChEMBL document CHEMBL5247621, “From dopamine 4 to sigma 1: Synthesis, SAR and biological characterization of a piperidine scaffold of σ1 modulators” (Eur J Med Chem, 2022).
Blank lines part the entries; values can stand above or below the compound they belong to.

What was measured:
[1] = target: T1, Sigma non-opioid intracellular receptor 1 (Homo sapiens, UniProt Q99720); assay: Displacement of [3H] Pentazocine from sigma 1 receptor in HEK293 cell membrane; format: cell membranes; conditions: read-out: Ki
D(4) dopamine receptor = target: T2, D(4) dopamine receptor (Homo sapiens, UniProt P21917); assay: Displacement of [3H]N-methylspiperone from D4 receptor in HEK293 cell membrane; format: cell membranes
T2 sequence (P21917 whole entry): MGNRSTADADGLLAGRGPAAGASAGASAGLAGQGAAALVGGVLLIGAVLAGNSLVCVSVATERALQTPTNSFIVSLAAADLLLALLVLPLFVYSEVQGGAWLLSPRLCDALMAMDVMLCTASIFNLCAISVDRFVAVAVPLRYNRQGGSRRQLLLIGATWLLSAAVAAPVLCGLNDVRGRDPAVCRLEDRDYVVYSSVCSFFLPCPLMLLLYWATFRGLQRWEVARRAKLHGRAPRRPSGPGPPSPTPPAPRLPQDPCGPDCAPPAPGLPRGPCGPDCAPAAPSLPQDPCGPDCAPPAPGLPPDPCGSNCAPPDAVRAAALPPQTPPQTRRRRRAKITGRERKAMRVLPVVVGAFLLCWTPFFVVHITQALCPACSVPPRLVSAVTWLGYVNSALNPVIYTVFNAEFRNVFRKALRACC

[2] = target: T1, Sigma non-opioid intracellular receptor 1; assay: Displacement of [3H] Pentazocine from sigma 1 receptor in HEK293 cell membrane assessed as inhibition constant relative to control; format: cell membranes; design: scale not given: the % may be the effect or the level left
How it was run: (§1)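 Competitive radioligand binding in membranes harvested from HEK293 cells, with one radioligand per target: [3H]N-methylspiperone for D2, D3 and D4; [3H]SCH23390 for D1 and D5; [3H]pentazocine for σ1; [3H]DTG for σ2. Ki derived from inhibition of binding, each run in triplicate.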

[3] = target: T3, D(4) dopamine receptor (Homo sapiens) (UniProt P21917); assay: Displacement of [3H]N-methylspiperone from D4 receptor in HEK293 cell membrane assessed as inhibition constant at 10 uM relative to control; format: cell membranes; design: scale not given: the % may be the effect or the level left
T3 sequence (whole entry): T2 sequence (P21917 whole entry)

[4] = target: Sigma intracellular receptor 2 (Homo sapiens, UniProt Q5BJF2); assay: Displacement of [3H]DTG from sigma-2 receptor in HEK293 cell membrane assessed as inhibition constant; format: cell membranes; how it was run: as §1
[5] = Plasma protein binding in human assessed as unbound fraction; format: ADME, cell-free
How it was run: (§2)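 Plasma protein binding by equilibrium dialysis in human or mouse plasma, reported as fraction unbound (fu).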

D(1A) dopamine receptor = D(1A) dopamine receptor (Homo sapiens, UniProt P21728); assay: Displacement of [3H]SCH23390 from D1 receptor in HEK293 cell membrane assessed as inhibition constant; format: cell membranes; how it was run: as §1
[6] = Plasma protein binding in mouse assessed as unbound fraction; format: ADME; how it was run: as §2
[7] = target: T1, Sigma non-opioid intracellular receptor 1; assay: Binding affinity to sigma 1 receptor in human Jurkat cells; format: cell-based
D(1B) dopamine receptor = D(1B) dopamine receptor (Homo sapiens, UniProt P21918); assay: Displacement of [3H]SCH23390 from D5 receptor in HEK293 cell membrane assessed as inhibition constant; format: cell membranes; how it was run: as §1
[8] = Half life in mouse plasma at 5 mg/kg, ip measured after 24 hrs; format: ADME, organism-based; conditions: in vivo
How it was run: (§3)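 Discrete mouse study, single intraperitoneal dose of 5 mg/kg in 10% DMSO/10% Cremophor EL/30% PEG400/50% water. Plasma and brain concentrations followed over 24 h. Parameters estimated by non-compartmental analysis.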

[9] = Half life in mouse brain at 5 mg/kg, ip measured after 24 hrs; format: ADME, organism-based; conditions: in vivo; how it was run: as §3
[10] = Mean residence time in mouse plasma at 5 mg/kg, ip measured after 24 hrs; format: ADME, organism-based; conditions: in vivo; how it was run: as §3
[11] = Mean residence time in mouse brain at 5 mg/kg, ip measured after 24 hrs; format: ADME, organism-based; conditions: in vivo; how it was run: as §3
[12] = Tmax in mouse plasma at 5 mg/kg, ip measured after 24 hrs; format: ADME, organism-based; conditions: in vivo; how it was run: as §3
[13] = Tmax in mouse brain at 5 mg/kg, ip measured after 24 hrs; format: ADME, organism-based; conditions: in vivo; how it was run: as §3
[14] = Cmax in mouse plasma at 5 mg/kg, ip measured after 24 hrs; format: ADME, organism-based; design: dose 5 mg/kg, time 24 hrs, route ip; conditions: in vivo; how it was run: as §3
[15] = Cmax in mouse brain at 5 mg/kg, ip measured after 24 hrs; format: ADME, organism-based; design: time 24 hrs, dose 5 mg/kg, route ip; how it was run: as §3
[16] = AUC(infinity) in mouse plasma at 5 mg/kg, ip measured after 24 hrs; format: ADME, organism-based; design: dose 5 mg/kg, time 24 hrs, route ip; conditions: in vivo; how it was run: as §3
[17] = AUC(infinity) in mouse brain at 5 mg/kg, ip measured after 24 hrs; format: ADME, organism-based; design: dose 5 mg/kg, time 24 hrs, route ip; how it was run: as §3
[18] = Ratio of total drug concentration in mouse brain to plasma at 5 mg/kg, ip measured after 1 hr; format: ADME, organism-based
How it was run: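 Mice received 5 mg/kg IP in 10% DMSO/10% Cremophor EL/30% PEG400/50% water. Kp is total brain concentration divided by total plasma concentration, taken at 1 h and 5 h post-dose.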

[19] = Ratio of free drug concentration in mouse brain to plasma at 5 mg/kg, ip measured after 1 hr; format: ADME, organism-based
How it was run: (§4)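 Mice received 5 mg/kg IP in 10% DMSO/10% Cremophor EL/30% PEG400/50% water. Kp,uu is free brain over free plasma concentration at 1 h and 5 h. Free levels are corrected with unbound fractions measured in mouse plasma protein binding and in mouse brain homogenate binding.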

[20] = Ratio of free drug concentration in mouse brain to plasma at 5 mg/kg, ip measured after 5 hrs; format: ADME, organism-based; conditions: read-out: K(p,uu,brain); how it was run: as §4
D(3) dopamine receptor = D(3) dopamine receptor (Homo sapiens, UniProt P35462); assay: Displacement of [3H]N-methylspiperone from D3 receptor in HEK293 cell membrane assessed as inhibition constant; format: cell membranes; how it was run: as §1
Sequence of D(3) dopamine receptor (P35462 whole entry): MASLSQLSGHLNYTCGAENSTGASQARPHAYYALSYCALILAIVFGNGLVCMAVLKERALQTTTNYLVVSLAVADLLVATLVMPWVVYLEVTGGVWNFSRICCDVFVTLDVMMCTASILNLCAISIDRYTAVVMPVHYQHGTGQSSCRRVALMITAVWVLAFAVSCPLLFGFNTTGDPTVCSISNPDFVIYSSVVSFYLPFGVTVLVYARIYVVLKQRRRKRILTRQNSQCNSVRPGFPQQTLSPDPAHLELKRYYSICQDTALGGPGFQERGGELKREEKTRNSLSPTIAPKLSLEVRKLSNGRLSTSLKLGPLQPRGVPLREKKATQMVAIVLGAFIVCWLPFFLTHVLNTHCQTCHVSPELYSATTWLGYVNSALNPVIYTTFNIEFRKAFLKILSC

Sequence of D(1A) dopamine receptor (P21728 whole entry): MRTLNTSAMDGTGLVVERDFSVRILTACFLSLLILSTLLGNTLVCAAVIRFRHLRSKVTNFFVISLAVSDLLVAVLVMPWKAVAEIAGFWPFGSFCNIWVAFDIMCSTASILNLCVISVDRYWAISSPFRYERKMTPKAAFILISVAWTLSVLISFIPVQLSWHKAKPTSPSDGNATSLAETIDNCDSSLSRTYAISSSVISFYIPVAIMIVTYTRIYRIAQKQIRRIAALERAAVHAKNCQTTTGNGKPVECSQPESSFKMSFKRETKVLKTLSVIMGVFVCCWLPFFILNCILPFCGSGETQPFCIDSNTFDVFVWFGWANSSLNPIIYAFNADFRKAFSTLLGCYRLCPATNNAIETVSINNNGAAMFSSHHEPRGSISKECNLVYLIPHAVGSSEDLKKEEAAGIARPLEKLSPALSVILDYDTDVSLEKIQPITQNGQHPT
T1 sequence (Q99720 whole entry): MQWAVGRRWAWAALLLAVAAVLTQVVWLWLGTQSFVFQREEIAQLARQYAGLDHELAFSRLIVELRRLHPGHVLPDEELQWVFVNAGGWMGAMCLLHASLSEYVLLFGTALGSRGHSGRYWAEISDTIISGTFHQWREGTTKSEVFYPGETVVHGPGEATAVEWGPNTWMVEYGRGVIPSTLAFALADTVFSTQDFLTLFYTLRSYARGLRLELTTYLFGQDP
Sequence of Sigma intracellular receptor 2 (Q5BJF2 whole entry): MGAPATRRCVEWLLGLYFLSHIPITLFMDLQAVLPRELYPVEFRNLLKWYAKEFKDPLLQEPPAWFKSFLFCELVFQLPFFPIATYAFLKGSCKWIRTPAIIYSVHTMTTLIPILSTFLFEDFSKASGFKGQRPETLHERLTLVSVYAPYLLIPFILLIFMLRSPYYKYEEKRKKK
Sequence of D(1B) dopamine receptor (P21918 whole entry): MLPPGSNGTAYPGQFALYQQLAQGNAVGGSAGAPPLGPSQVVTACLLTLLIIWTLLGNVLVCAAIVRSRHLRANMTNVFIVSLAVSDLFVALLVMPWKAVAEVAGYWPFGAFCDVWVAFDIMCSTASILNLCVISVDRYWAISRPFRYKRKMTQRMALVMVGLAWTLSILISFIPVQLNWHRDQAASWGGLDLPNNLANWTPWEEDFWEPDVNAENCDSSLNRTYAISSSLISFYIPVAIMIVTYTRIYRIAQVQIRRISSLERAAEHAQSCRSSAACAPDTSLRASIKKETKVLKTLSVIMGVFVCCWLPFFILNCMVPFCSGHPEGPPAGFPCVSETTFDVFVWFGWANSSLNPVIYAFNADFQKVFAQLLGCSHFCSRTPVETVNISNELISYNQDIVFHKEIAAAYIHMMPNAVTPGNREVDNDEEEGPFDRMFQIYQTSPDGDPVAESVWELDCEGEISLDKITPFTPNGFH

Ki [1]: 4.3 nM
SMILES: COc1ccc(CN2CCC[C@H](OCc3cccc(F)c3)C2)cc1F

Ki [1]: 97 nM
SMILES: Cc1c(Cl)cccc1NC(=O)CN1CCC(OCc2ccc(Cl)c(F)c2)CC1

Ki [1]: 388 nM
Ki (D(4) dopamine receptor; read-out: Ki): 169 nM
SMILES: Cc1csc(OC[C@@H]2CN(Cc3cc4ccc(Cl)cc4[nH]3)CCO2)n1

Activity [2]: 39%
Activity [3]: 23%
SMILES: Cc1cccc(CO[C@H]2CCCN(Cc3cn4ccccc4n3)C2)n1

Ki [1]: 1280 nM
Activity [3]: 23%
SMILES: Cc1cccc(CO[C@H]2CCCN(Cc3ccc4c(cnn4C)c3)C2)n1

Ki [1]: 503 nM
Activity [3]: 60%
SMILES: Cc1ccccc1CO[C@H]1CCCN(Cc2cn3ccccc3n2)C1

Ki [1]: 37 nM
Activity [3]: 65%
Ki [4]: 239 nM
Fu [5]: 4.3%
Ki (D(1A) dopamine receptor): > 10000 nM
Fu [6]: 8.8%
SMILES: Cc1ccccc1CO[C@H]1CCCN(Cc2ccc3c(cnn3C)c2)C1

Ki [1]: 23 nM
Ki (D(4) dopamine receptor; read-out: Ki): 28 nM
SMILES: Cn1ncc2cc(CN3CCO[C@H](COc4ccc(F)c(F)c4)C3)ccc21

Ki [1]: 44 nM
Ki (D(4) dopamine receptor; read-out: Ki): 3.3 nM
SMILES: c1ccc(OC[C@@H]2CN(Cc3ccc4[nH]ccc4c3)CCO2)cc1

Ki [1]: 14 nM
Ki (D(4) dopamine receptor; read-out: pKi (converted)): 209 nM
SMILES: FC(F)(F)c1cccc(COC2CCN(Cc3cc4ccc(Cl)cc4[nH]3)CC2)c1

Ki [1]: 8.3 nM
Ki [7]: 12 nM
Ki [4]: 166 nM
Ki (D(1B) dopamine receptor): > 10000 nM
Ki (D(1A) dopamine receptor): > 10000 nM
t1/2 [8]: 2.14 h
t1/2 [9]: 9.11 h
MRT [10]: 2.12 h
MRT [11]: 8.43 h
Tmax [12]: 0.28 h
Tmax [13]: 0.56 h
Cmax [14]: 527 ng/mL
Cmax [15]: 860 ng/mL
AUC [16]: 952 ng·h/mL
AUC(0-inf) [17]: 4560 ng·h/mL
Kp [18]: 2.78
K(p,uu,brain) [19]: 1.59
Kp uu at 5 h [20]: 6.44
SMILES: Fc1ccc(COC2CCN(Cc3ccc4[nH]cnc4c3)CC2)cc1F

Ki [1]: 52 nM
SMILES: Cc1cccc(CO[C@H]2CCCN(Cc3cc4ccc(Cl)cc4[nH]3)C2)n1

Ki [1]: 41 nM
Ki (D(4) dopamine receptor; read-out: Ki): 5 nM
SMILES: COc1ccc(CN2CCO[C@H](COc3ccccc3)C2)cc1F

Ki [1]: 12 nM
SMILES: Cn1cnc2cc(CN3CCC(OCc4cccc(C(F)(F)F)c4)CC3)ccc21

Ki [1]: 8.1 nM
Fu [5]: < 0.3%
SMILES: Fc1ccc(COC2CCN(Cc3cc4ccc(Cl)cc4[nH]3)CC2)cc1F

Ki [1]: 16 nM
Activity [3]: 14%
Ki [4]: 47 nM
Ki (D(3) dopamine receptor): 512 nM
Ki (D(1B) dopamine receptor): > 10000 nM
Ki (D(1A) dopamine receptor): > 10000 nM
SMILES: Cc1cc(NC(=O)CN2CCC3(CCCN3Cc3ccc(F)c(F)c3)C2)ccc1F (configuration not stated)
